Laboratory results as given in ChEMBL document CHEMBL5360579, “Exploring the anticancer activity and the mechanism of action of pyrrolomycins F obtained by microwave-assisted total synthesis” (Eur J Med Chem, 2023).
The source made the active and inactive calls. The rule behind the calls is not given here.

Assays:
HCT-116 [1] = assay: Cytotoxicity against human HCT-116 cells assessed as inhibition of cell proliferation incubated for 48 hrs by MTT assay; format: functional, cell-based; conditions: HCT-116, 48 h
Method in brief: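 Cells kept in DMEM with 10% heat-inactivated FBS, penicillin/streptomycin, 37 °C, 5% CO2. Plated at 5×10^3 cells/well and left 24 h, then exposed 48 h to 80, 20, 5, 1.25, 0.31 and 0.078 µM (diluted from 5 mM DMSO stocks). MTT added for 2 h at 37 °C, formazan dissolved in DMSO, A570 read. Blank subtracted, viability taken relative to untreated cells. IC50 from a sigmoidal fit of % inhibition vs log concentration. Three experiments, each in triplicate.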

[2] = Selectivity index, ratio of IC50 for hTERT-RPE1 cells to IC50 for human MCF7 cells; format: toxicity; conditions: hTERT-RPE1 cells versus MCF7 cells, read-out: Ratio IC50
Method in brief: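 Ratio of the hTERT-RPE-1 MTT IC50 to the IC50 in HCT116 or MCF-7. Each IC50 comes from a 48 h MTT assay (0.078–80 µM, sigmoidal fit), three experiments in triplicate.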

MCF7 [3] = assay: Induction of morphological changes in human MCF7 cells assessed as reduction in cell clumps at 1 uM incubated for 48 hrs by inverted phase-contrast microscopic analysis; format: functional, cell-based
HCT-116 [4] = assay: Induction of morphological changes in human HCT-116 cells assessed as appearance of flattened cells at 0.5 uM incubated for 48 hrs by inverted phase-contrast microscopic analysis; format: functional, cell-based
MCF7 [5] = assay: Induction of morphological changes in human MCF7 cells assessed as appearance of flattened cells at 1 uM incubated for 48 hrs by inverted phase-contrast microscopic analysis; format: functional, cell-based
MCF7 [6] = assay: Induction of morphological changes in human MCF7 cells assessed as appearance of filamentous protrusions at 1 uM incubated for 48 hrs by inverted phase-contrast microscopic analysis; format: functional, cell-based
HCT-116 [7] = assay: Induction of morphological changes in human HCT-116 cells assessed as appearance of actin rich long elongations at 0.5 uM incubated for 48 hrs by rhodamine-phalloidin staining based fluorescence microscopic analysis; format: functional, cell-based
Method in brief: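 HCT116 on coverslips, treated 48 h at 0.5 µM. Fixed in cold methanol 15 min, permeabilized 15 min in 0.1% Triton X-100/PBS. Stained with 0.165 µM rhodamine-phalloidin for 40 min in the dark at room temperature. Imaged at 640X.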

HCT-116 [8] = assay: Induction of morphological changes in human HCT-116 cells assessed as increase in number of prominent vacuoles at 0.5 uM incubated for 48 hrs by inverted phase-contrast microscopic analysis; format: functional, cell-based
TERT-RPE1 = assay: Induction of morphological changes in hTERT-RPE1 cells at 5 uM incubated for 48 hrs by inverted phase-contrast microscopic analysis; format: toxicity, cell-based; conditions: human, tert-rpe1, 48 h
HCT-116 [9] = assay: Induction of morphological changes in human HCT-116 cells assessed as alteration in intercellular adhesion at 0.5 uM incubated for 48 hrs by scanning electron microscopic analysis; format: functional, cell-based
Method in brief: (§1)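 HCT116 on coverslips, treated 48 h at 0.5 µM. Coverslips rinsed in PBS pH 7.4, fixed in 4% glutaraldehyde for 30 min at 4 °C, then imaged by scanning electron microscopy at 5000X and 20000X.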

HCT-116 [10] = assay: Induction of morphological changes in human HCT-116 cells assessed as massive vacuolization at 0.5 uM incubated for 48 hrs by scanning electron microscopic analysis; format: functional, cell-based; method in brief: as §1
HCT-116 [11] = assay: Induction of apoptosis in human HCT-116 cells assessed as chromatin condensation at 0.5 uM incubated for 48 hrs by Hoechst 33342 staining based analysis; format: functional, cell-based
Method in brief: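 HCT116 on coverslips at 5×10^4 cells/well, treated 48 h at 0.5 µM after 24 h attachment. PBS-washed, stained 10 min with Hoechst 33342 (final 1 µg/ml). Nuclei inspected at once by fluorescence microscopy at 640X for chromatin condensation and nuclear fragmentation.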

HCT-116 [12] = assay: Induction of cell death in human HCT-116 cells assessed as effect on Bcl2 protein expression at 0.5 uM incubated for 48 hrs by Western blot analysis; format: functional, cell-based
HCT-116 [13] = assay: Induction of autophagy in human HCT-116 cells assessed as effect on Atg-7 protein expression at 0.5 uM incubated for 48 hrs by Western blot analysis; format: functional, cell-based
HCT-116 [14] = assay: Inhibition of epithelial mesenchymal transition in human HCT-116 cells assessed as effect on vimentin protein expression at 0.5 uM incubated for 48 hrs by Western blot analysis; format: functional, cell-based
HCT-116 [15] = assay: Upregulation of cofilin protein expression in human HCT-116 cells at 0.5 uM incubated for 48 hrs by Western blot analysis; format: functional, cell-based
HCT-116 [16] = assay: Induction of intracellular ROS generation in human HCT-116 cells at IC50 by DCFH-DA staining based analysis; format: functional, cell-based; conditions: time 24-48 hrs, TDE = time-dependent effect
Method in brief: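 HCT116 plated at 5×10^3 cells/well, grown overnight, then exposed 24 h or 48 h at the IC50 concentration. Loaded with 10 µM DCFH-DA for 30 min at 37 °C, medium swapped for PBS. Fluorescence read at ex 488/em 525 nm, normalized to cell number from a parallel MTT assay and to untreated cells. Triplicate, mean ±SD, Student's t-test.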

HCT-116 [17] = assay: Induction of intracellular ROS generation in human HCT-116 cells at IC50 measured after 48 hrs by DCFH-DA staining based fluorescence microscopic analysis; format: functional, cell-based
Method in brief: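 HCT116 on coverslips at 5×10^4 cells/well, treated 48 h at the IC50 concentration. Loaded with 10 µM DCFH-DA for 30 min at 37 °C, then imaged by fluorescence microscopy at 640X.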

HCT-116 [18] = assay: Induction of cell death in human HCT-116 cells assessed as increase in orange fluorescence at 0.5 uM incubated for 48 hrs by acridine orange and ethidium bromide staining based fluorescence microscopic analysis; format: functional
Method in brief: (§2)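 HCT116 on coverslips (5×10^4 cells/well), 24 h attachment, then exposed 48 h to 0.5 µM. PBS-washed and stained a few minutes with a 1:1 mix of acridine orange (100 µg/mL) and ethidium bromide (100 µg/mL). Viewed at once by fluorescence microscopy at 640X, scoring green vs orange nuclei and punctate cytoplasmic staining.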

HCT-116 [19] = assay: Induction of cell death in human HCT-116 cells assessed as loss of membrane integrity at 0.5 uM incubated for 48 hrs by acridine orange and ethidium bromide staining based fluorescence microscopic analysis; format: functional; method in brief: as §2
HCT-116 [20] = assay: Induction of cell death in human HCT-116 cells assessed as membrane blebbing at 0.5 uM incubated for 48 hrs by acridine orange and ethidium bromide staining based fluorescence microscopic analysis; format: functional; method in brief: as §2
HCT-116 [21] = assay: Induction of cell death in human HCT-116 cells assessed as appearance of acidic vesicular organelles by measuring bright punctate dots in cytoplasm at 0.5 uM incubated for 48 hrs by acridine orange and ethidium bromide staining based fluorescence microscopic analysis; format: functional; method in brief: as §2
HCT-116 [22] = assay: Cytotoxicity against human HCT-116 cells assessed as reduction in colony formation treated for 48 hrs and measured after 10 days post last treatment by crystal violet staining based analysis; format: functional, cell-based; conditions: dose 0.1-5 µM, time 9.0 day, in the assay text read “7 days” for “10 days”
Method in brief: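 HCT116 seeded at 5×10^4 cells/well. After 24 h, treated 48 h at 0.1–0.5 and 5 µM, then grown a further 7 days. Fixed and stained 30 min with 6.0% glutaraldehyde plus 0.5% crystal violet, then washed. Dye taken up in 5% acetic acid and read at 592 nm.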

Compound	IC50 (HCT-116 [1])	Activity (MCF7 [3])	Activity (HCT-116 [4])	Activity (MCF7 [5])	Activity (MCF7 [6])	Activity (HCT-116 [7])	Activity (HCT-116 [8])	Activity (TERT-RPE1)	Activity (HCT-116 [9])	Activity (HCT-116 [10])	Activity (HCT-116 [11])	Activity (HCT-116 [12])	inhibition (HCT-116 [14])	Activity (HCT-116 [15])	Activity (HCT-116 [16])	Activity (HCT-116 [17])	Activity (HCT-116 [18])	Activity (HCT-116 [19])	Activity (HCT-116 [20])	Activity (HCT-116 [21])	further results
O=C(c1cc(Br)ccc1O)c1[nH]c(Br)c(Cl)c1Br	490 nM	Active	Active	Active	Active	Active	Active	Non-Toxic	Active	Active	inactive	Active	inactive	Active	Tde	Active	Active	Active	Active	Active	selectivity ratio [2]: ~100; Activity (HCT-116 [13]): Active; Activity (HCT-116 [22]): Dose-Dependent Effect
O=C(c1cc(Br)ccc1O)c1[nH]c(Br)c(Br)c1Br	350 nM	Active	Active	Active	Active	Active	Active	Non-Toxic	Active	Active	inactive	Active	inactive	Active	Tde	Active	Active	Active	Active	Active	selectivity ratio [2]: ~100; Activity (HCT-116 [13]): Active; Activity (HCT-116 [22]): Dose-Dependent Effect
O=C(c1cc(Br)cc(Br)c1O)c1[nH]c(Br)c(Br)c1Br	1300 nM	Active	Active	Active	Active	Active	Active	Non-Toxic	Active	Active	inactive	Active	inactive	Active	Tde	Active	Active	Active	Active	Active	
O=C(c1cc(Br)ccc1O)c1[nH]c(Cl)c(Cl)c1Br	880 nM	Active	Active	Active	Active	Active	Active	Non-Toxic	Active	Active	inactive	Active	inactive	Active	Tde	Active	Active	Active	Active	Active	selectivity ratio [2]: ~100; Activity (HCT-116 [13]): Active; Activity (HCT-116 [22]): Dose-Dependent Effect
O=C(c1cc(Br)ccc1O)c1[nH]c(Cl)c(Br)c1Br	410 nM	Active	Active	Active	Active	Active	Active	Non-Toxic	Active	Active	inactive	Active	inactive	Active	Tde	Active	Active	Active	Active	Active	selectivity ratio [2]: ~100; Activity (HCT-116 [13]): Active; Activity (HCT-116 [22]): Dose-Dependent Effect
